Experimental data taken from ChEMBL document CHEMBL4732233, “Faropenem reacts with serine and metallo-β-lactamases to give multiple products” (Eur J Med Chem, 2021).

Key:
[1] = Drug metabolism assessed as VIM-2 (unknown origin)-mediated compound hydrolysis by measuring (S)-2-((1S,2R)-1-carboxy-2-hydroxypropyl)-5-((R)-tetrahydrofuran-2-yl)-2,3-dihydrothiazole-4-carboxylic acid formation at 5 mM incubated for 5 mins by 1H-NMR based analysis; type: ADME; conditions: bacteria, 5000 µM
[2] = Drug metabolism assessed as OXA-23 (unknown origin)-mediated compound hydrolysis by measuring (S)-2-((1S,2R)-1-carboxy-2-hydroxypropyl)-5-((R)-tetrahydrofuran-2-yl)-2,3-dihydrothiazole-4-carboxylic acid formation at 2 mM incubated for 15 mins by 1H-NMR based analysis; type: ADME; conditions: bacteria, 0.25 h, 2000 µM
Bacteria [3] = system: Bacteria
[4] = Drug metabolism assessed as NDM-1 (unknown origin)-mediated compound hydrolysis by measuring (R)-2-((1S,2R)-1-carboxy-2-hydroxypropyl)-5-((R)-tetrahydrofuran-2-yl)-2,3-dihydrothiazole-4-carboxylic acid formation at 5 mM incubated for 5 mins by 1H-NMR based analysis; type: ADME; conditions: bacteria, 5000 µM
In short: (§1)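 NDM-1 used at 5 μM with 5 mM faropenem, 5 min incubation, in 50 mM sodium phosphate, pH 7.5, 10% (v/v) D2O. Degradation products monitored by 700 MHz 1H NMR via methyl group signals.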

Bacteria [5] = system: Bacteria; remark: listed apart in the source
[6] = Drug metabolism assessed as VIM-2 (unknown origin)-mediated compound hydrolysis by measuring (R)-2-((1S,2R)-1-carboxy-2-hydroxypropyl)-5-(4-hydroxybutylidene)-2,5-dihydrothiazole-4-carboxylic acid formation at 5 mM incubated for 5 mins by 1H-NMR based analysis; type: ADME; conditions: bacteria, 5000 µM
Bacteria [7] = system: Bacteria; remark: listed apart in the source
[8] = Drug metabolism assessed as OXA10 (unknown origin)-mediated compound hydrolysis by measuring (R)-2-((1S,2R)-1-carboxy-2-hydroxypropyl)-5-((R)-tetrahydrofuran-2-yl)-2,3-dihydrothiazole-4-carboxylic acid formation at 5 mM incubated for 16 hrs by 1H-NMR based analysis; type: ADME; conditions: bacteria, 5000 µM
In short: (§2)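 OXA-10 at 5 μM with 5 mM faropenem, incubated 16 h in 50 mM sodium phosphate, pH 7.5, 10% (v/v) D2O. Product formation read by 1H NMR (700 MHz) methyl group resonances.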

[9] = Drug metabolism assessed as VIM-1 (unknown origin)-mediated compound hydrolysis by measuring (2R)-2-((1S,2R)-1-carboxy-2-hydroxypropyl)-5-((R)-tetrahydrofuran-2-yl)-2,5-dihydrothiazole-4-carboxylic acid formation at 5 mM incubated for 5 mins by 1H-NMR based analysis; type: ADME; conditions: bacteria, 5000 µM
[10] = Drug metabolism assessed as VIM-2 (unknown origin)-mediated compound hydrolysis by measuring (S)-2-((1S,2R)-1-carboxy-2-hydroxypropyl)-5-(4-hydroxybutylidene)-2,5-dihydrothiazole-4-carboxylic acid formation at 5 mM incubated for 5 mins by 1H-NMR based analysis; type: ADME; conditions: bacteria, 5000 µM
Klebsiella pneumoniae [11] = system: Klebsiella pneumoniae
Bradyrhizobium japonicum [12] = conditions: USDA110
[13] = Drug metabolism assessed as KPC-2 (unknown origin)-mediated compound hydrolysis by measuring (S)-2-((1S,2R)-1-carboxy-2-hydroxypropyl)-5-((R)-tetrahydrofuran-2-yl)-2,3-dihydrothiazole-4-carboxylic acid formation at 5 mM incubated for 72 mins by 1H-NMR based analysis; type: ADME; conditions: bacteria, 1.2 h, 5000 µM
Bacteria [14] = system: Bacteria; remark: listed apart in the source
[15] = Drug metabolism assessed as VIM-1 (unknown origin)-mediated compound hydrolysis by measuring (R)-2-((1S,2R)-1-carboxy-2-hydroxypropyl)-5-((R)-tetrahydrofuran-2-yl)-2,3-dihydrothiazole-4-carboxylic acid formation at 5 mM incubated for 5 mins by 1H-NMR based analysis; type: ADME; conditions: bacteria, 5000 µM
Bradyrhizobium japonicum [16] = conditions: USDA110; remark: listed apart in the source
Klebsiella pneumoniae [17] = system: Klebsiella pneumoniae; remark: listed apart in the source
[18] = Drug metabolism assessed as KPC-2 (unknown origin)-mediated compound hydrolysis by measuring (R)-2-((1S,2R)-1-carboxy-2-hydroxypropyl)-5-(4-hydroxybutylidene)-2,5-dihydrothiazole-4-carboxylic acid formation at 5 mM incubated for 72 mins by 1H-NMR based analysis; type: ADME; conditions: bacteria, 1.2 h, 5000 µM
[19] = Drug metabolism assessed as VIM-1 (unknown origin)-mediated compound hydrolysis by measuring (S)-2-((1S,2R)-1-carboxy-2-hydroxypropyl)-5-(4-hydroxybutylidene)-2,5-dihydrothiazole-4-carboxylic acid formation at 5 mM incubated for 5 mins by 1H-NMR based analysis; type: ADME; conditions: bacteria, 5000 µM
[20] = Drug metabolism assessed as VIM-2 (unknown origin)-mediated compound hydrolysis by measuring (2R)-2-((1S,2R)-1-carboxy-2-hydroxypropyl)-5-((R)-tetrahydrofuran-2-yl)-2,5-dihydrothiazole-4-carboxylic acid formation at 5 mM incubated for 5 mins by 1H-NMR based analysis; type: ADME; conditions: bacteria, 5000 µM
[21] = Drug metabolism assessed as L1 (unknown origin)-mediated compound hydrolysis by measuring (S)-2-((1S,2R)-1-carboxy-2-hydroxypropyl)-5-(4-hydroxybutylidene)-2,5-dihydrothiazole-4-carboxylic acid formation at 5 mM incubated for 5 mins by 1H-NMR based analysis; type: ADME; conditions: bacteria, 5000 µM
In short: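 L1 enzyme (125 nM) reacted with 5 mM faropenem for 5 min in 50 mM sodium phosphate pH 7.5 containing 10% (v/v) D2O. Product species assigned by 1H NMR (700 MHz) methyl resonances.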

Bacteria [22] = system: Bacteria; remark: listed apart in the source
[23] = Drug metabolism assessed as NDM-1 (unknown origin)-mediated compound hydrolysis by measuring (R)-2-((1S,2R)-1-carboxy-2-hydroxypropyl)-5-(4-hydroxybutylidene)-2,5-dihydrothiazole-4-carboxylic acid formation at 5 mM incubated for 5 mins by 1H-NMR based analysis; type: ADME; conditions: bacteria, 5000 µM; in short: as §1
[24] = Drug metabolism assessed as OXA10 (unknown origin)-mediated compound hydrolysis by measuring (R)-2-((1S,2R)-1-carboxy-2-hydroxypropyl)-5-(4-hydroxybutylidene)-2,5-dihydrothiazole-4-carboxylic acid formation at 5 mM incubated for 16 hrs by 1H-NMR based analysis; type: ADME; conditions: bacteria, 5000 µM; in short: as §2
[25] = Drug metabolism assessed as KPC-2 (unknown origin)-mediated compound hydrolysis by measuring (R)-2-((1S,2R)-1-carboxy-2-hydroxypropyl)-5-((R)-tetrahydrofuran-2-yl)-2,3-dihydrothiazole-4-carboxylic acid formation at 5 mM incubated for 72 mins by 1H-NMR based analysis; type: ADME; conditions: bacteria, 1.2 h, 5000 µM
[26] = Drug metabolism assessed as OXA-48 (unknown origin)-mediated compound hydrolysis by measuring (R)-2-((1S,2R)-1-carboxy-2-hydroxypropyl)-5-((R)-tetrahydrofuran-2-yl)-2,3-dihydrothiazole-4-carboxylic acid formation at 5 mM incubated for 55 mins by 1H-NMR based analysis; type: ADME; conditions: bacteria, 5000 µM
In short: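 Reaction of OXA-48 (5 μM) with 5 mM faropenem for 55 min in 50 mM sodium phosphate pH 7.5, 10% (v/v) D2O. Products assigned from methyl group resonances in 700 MHz 1H NMR spectra.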

In the case of C[C@@H](O)[C@H]1C(=O)N2C(C(=O)O)=C([C@H]3CCCO3)S[C@H]12 [FAROPENEM], the Drug metabolism [1] is reported as “Metabolite_Detected”, the Drug metabolism [2] is reported as “Metabolite_Detected” and the kcat (Bacteria [3]) is reported as 43.7 s⁻¹. The Drug metabolism [4] was “Metabolite_Detected”, the kcat/Km (Bacteria [5]) was 1.2e+06 M⁻¹ s⁻¹ and the Drug metabolism [6] was “Metabolite_Detected”. For the same molecule, the kcat/Km (Bacteria [7]) was 220000 M⁻¹ s⁻¹, the Drug metabolism [8] was “Metabolite_Detected” and the Drug metabolism [9] was “Metabolite_Detected”. For the same molecule, the Drug metabolism [10] was “Metabolite_Detected”, the kcat/Km (Klebsiella pneumoniae [11]) was 150000 M⁻¹ s⁻¹ and the kcat/Km (Bradyrhizobium japonicum [12]) was 8000 M⁻¹ s⁻¹. For the same molecule, the Drug metabolism [13] was “Metabolite_Detected”, the Km (Bacteria [14]) was 5.11 µM and the Drug metabolism [15] was “Metabolite_Detected”. The Km (Bradyrhizobium japonicum [16]) was 245 µM, the kcat (Klebsiella pneumoniae [17]) was 14.7 s⁻¹ and the Drug metabolism [18] was “Metabolite_Detected”. The Drug metabolism [19] was “Metabolite_Detected”, the Drug metabolism [20] was “Metabolite_Detected” and the Drug metabolism [21] was “Metabolite_Detected”. The Km (Bacteria [22]) was 36.3 µM, the Drug metabolism [23] was “Metabolite_Detected” and the Drug metabolism [24] was “Metabolite_Detected”. The Drug metabolism [25] was “Metabolite_Detected” and the Drug metabolism [26] was “Metabolite_Detected”.
